Test results taken from ChEMBL document CHEMBL4229360, “Antimalarial agents against both sexual and asexual parasites stages: structure-activity relationships and biological studies of the Malaria Box compound 1-[5-(4-bromo-2-chlorophenyl)furan-2-yl]-N-[(piperidin-4-yl)methyl]methanamine (MMV019918) and analogues” (Eur J Med Chem, 2018).

What was measured:
Plasmodium falciparum [1] = test: Antiplasmodial activity against chloroquine-sensitive Plasmodium falciparum D10 after 72 hrs by lactate dehydrogenase assay; assay type: functional, organism-based; conditions: D10, 72 h
In short: (§1)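 Asynchronous blood-stage cultures at 1–1.5% parasitemia and 1% final hematocrit in human A+ RBCs, RPMI 1640 with 1% AlbuMax, hypoxanthine, HEPES and glutamine. Serial dilutions from DMSO stocks, final DMSO <1%. Incubated 72 h at 37 °C under 1% O₂/5% CO₂. IC50 is the mean of ≥3 experiments in duplicate.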

Plasmodium falciparum [2] = test: Antiplasmodial activity against chloroquine-resistant Plasmodium falciparum W2 after 72 hrs by lactate dehydrogenase assay; assay type: functional, organism-based; conditions: W2, 72 h; in short: as §1
Plasmodium falciparum [3] = test: Gametocytocidal activity against Plasmodium falciparum 3D7 elo1-pfs16-CBG99 late-stage (4 to 5) gametocytes assessed as inhibition of parasite viability after 72 hrs by luciferase reporter assay; assay type: functional, organism-based; conditions: 3D7 elo1-pfs16-CBG99, 72 h
In short: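 Transgenic 3D7elo1-pfs16-CBG99 gametocytes express CBG99 luciferase from the pfs16 promoter. Stage IV–V gametocytes (Giemsa-checked) were exposed at day 8–10 after NAG addition to serial dilutions in complete medium for 72 h. Samples at 2% haematocrit were then mixed 1:1 with D-luciferin (1 mM, pH 5.5 citrate) for 10 min and luminescence was read. IC50 came from non-linear regression, mean of ≥3 experiments in duplicate.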

Plasmodium falciparum [4] = test: Antiplasmodial activity against gametocytes of Plasmodium falciparum NF54 infected in Anopheles stephensi mosquitoes after 24 hrs by standard membrane feeding assay; assay type: functional, organism-based; conditions: NF54, 24 h
[5] = Cardiotoxicity in Langendorff perfused Wistar rat heart assessed as reduction of left ventricular pressure; assay type: toxicity, tissue-based
[6] = Cardiotoxicity in Langendorff perfused Wistar rat heart assessed as coronary perfusion pressure at 0.1 to 10 uM; assay type: toxicity, tissue-based
[7] = Cardiotoxicity in Langendorff perfused Wistar rat heart assessed as frequency of heart rate at 0.1 uM by electrocardiography (reference value: 247.05 to 275.90 bpm); assay type: toxicity, tissue-based
[8] = Cardiotoxicity in Langendorff perfused Wistar rat heart assessed as frequency of heart rate at 1 uM by electrocardiography (reference value: 247.05 to 275.90 bpm); assay type: toxicity, tissue-based
[9] = Cardiotoxicity in Langendorff perfused Wistar rat heart assessed as frequency of heart rate at 3 uM by electrocardiography (reference value: 247.05 to 275.90 bpm); assay type: toxicity, tissue-based
[10] = Cardiotoxicity in Langendorff perfused Wistar rat heart assessed as frequency of heart rate at 10 uM by electrocardiography (reference value: 247.05 to 275.90 bpm); assay type: toxicity, tissue-based
[11] = Cardiotoxicity in Langendorff perfused Wistar rat heart assessed as cycle length interval time at 0.1 uM by electrocardiography (reference value: 217.15 to 242.23 milliseconds); assay type: toxicity, tissue-based
[12] = Cardiotoxicity in Langendorff perfused Wistar rat heart assessed as cycle length interval time at 1 uM by electrocardiography (reference value: 217.15 to 242.23 milliseconds); assay type: toxicity, tissue-based
[13] = Cardiotoxicity in Langendorff perfused Wistar rat heart assessed as cycle length interval time at 3 uM by electrocardiography (reference value: 217.15 to 242.23 milliseconds); assay type: toxicity, tissue-based
[14] = Cardiotoxicity in Langendorff perfused Wistar rat heart assessed as cycle length interval time at 10 uM by electrocardiography (reference value: 217.15 to 242.23 milliseconds); assay type: toxicity, tissue-based
[15] = Cardiotoxicity in Langendorff perfused Wistar rat heart assessed as PQ interval time at 0.1 uM by electrocardiography (reference value: 41.13 to 42.63 milliseconds); assay type: toxicity, tissue-based
[16] = Cardiotoxicity in Langendorff perfused Wistar rat heart assessed as PQ interval time at 1 uM by electrocardiography (reference value: 41.13 to 42.63 milliseconds); assay type: toxicity, tissue-based
[17] = Cardiotoxicity in Langendorff perfused Wistar rat heart assessed as PQ interval time at 3 uM by electrocardiography (reference value: 41.13 to 42.63 milliseconds); assay type: toxicity, tissue-based
[18] = Cardiotoxicity in Langendorff perfused Wistar rat heart assessed as PQ interval time at 10 uM by electrocardiography (reference value: 41.13 to 42.63 milliseconds); assay type: toxicity, tissue-based
[19] = Cardiotoxicity in Langendorff perfused Wistar rat heart assessed as QRS interval time at 0.1 uM by electrocardiography (reference value: 13.31 to 14.35 milliseconds); assay type: toxicity, tissue-based
[20] = Cardiotoxicity in Langendorff perfused Wistar rat heart assessed as QRS interval time at 1 uM by electrocardiography (reference value: 13.31 to 14.35 milliseconds); assay type: toxicity, tissue-based
[21] = Cardiotoxicity in Langendorff perfused Wistar rat heart assessed as QRS interval time at 3 uM by electrocardiography (reference value: 13.31 to 14.35 milliseconds); assay type: toxicity, tissue-based
[22] = Cardiotoxicity in Langendorff perfused Wistar rat heart assessed as QRS interval time at 10 uM by electrocardiography (reference value: 13.31 to 14.35 milliseconds); assay type: toxicity, tissue-based
[23] = Cardiotoxicity in Langendorff perfused Wistar rat heart assessed as QTc interval time at 0.1 uM by electrocardiography (reference value: 76.45 to 80.07 milliseconds); assay type: toxicity, tissue-based
[24] = Cardiotoxicity in Langendorff perfused Wistar rat heart assessed as QTc interval time at 1 uM by electrocardiography (reference value: 76.45 to 80.07 milliseconds); assay type: toxicity, tissue-based
[25] = Cardiotoxicity in Langendorff perfused Wistar rat heart assessed as QTc interval time at 3 uM by electrocardiography (reference value: 76.45 to 80.07 milliseconds); assay type: toxicity, tissue-based
[26] = Cardiotoxicity in Langendorff perfused Wistar rat heart assessed as QTc interval time at 10 uM by electrocardiography (reference value: 76.45 to 80.07 milliseconds); assay type: toxicity, tissue-based
[27] = target: T1, Phosphoethanolamine N-methyltransferase (Plasmodium falciparum) (UniProt Q8IDQ9); test: Inhibition of plasmodium falciparum phosphoethanolamine N-methyltransferase expressed in Escherichia coli assessed as remaining enzyme activity at 100 uM using phosphoethanolamine as substrate and [methyl-14C] SAM by radiochemical assay
T1 sequence (whole entry): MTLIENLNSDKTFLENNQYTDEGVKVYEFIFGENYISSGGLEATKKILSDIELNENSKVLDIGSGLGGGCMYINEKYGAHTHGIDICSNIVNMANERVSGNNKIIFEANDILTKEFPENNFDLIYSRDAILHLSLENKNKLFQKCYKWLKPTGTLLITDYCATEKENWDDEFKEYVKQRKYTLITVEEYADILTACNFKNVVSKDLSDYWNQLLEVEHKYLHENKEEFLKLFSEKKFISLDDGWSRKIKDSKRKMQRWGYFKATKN
In short: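 Recombinant PfPMT purified from E. coli, 2 μg per 100 μL reaction. Buffer 0.1 M HEPES-KOH pH 8.0, 2 mM Na2EDTA, 10% glycerol, 5% DMSO, with 30 μM SAM (100 nCi [methyl-14C]SAM) and 55 μM phosphoethanolamine; radiochemical read-out.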

hERG (KCNH2) = hERG (KCNH2) (Homo sapiens, UniProt Q12809); test: Inhibition of human ERG at 50 uM
Chain of hERG (KCNH2) (Q12809 whole entry): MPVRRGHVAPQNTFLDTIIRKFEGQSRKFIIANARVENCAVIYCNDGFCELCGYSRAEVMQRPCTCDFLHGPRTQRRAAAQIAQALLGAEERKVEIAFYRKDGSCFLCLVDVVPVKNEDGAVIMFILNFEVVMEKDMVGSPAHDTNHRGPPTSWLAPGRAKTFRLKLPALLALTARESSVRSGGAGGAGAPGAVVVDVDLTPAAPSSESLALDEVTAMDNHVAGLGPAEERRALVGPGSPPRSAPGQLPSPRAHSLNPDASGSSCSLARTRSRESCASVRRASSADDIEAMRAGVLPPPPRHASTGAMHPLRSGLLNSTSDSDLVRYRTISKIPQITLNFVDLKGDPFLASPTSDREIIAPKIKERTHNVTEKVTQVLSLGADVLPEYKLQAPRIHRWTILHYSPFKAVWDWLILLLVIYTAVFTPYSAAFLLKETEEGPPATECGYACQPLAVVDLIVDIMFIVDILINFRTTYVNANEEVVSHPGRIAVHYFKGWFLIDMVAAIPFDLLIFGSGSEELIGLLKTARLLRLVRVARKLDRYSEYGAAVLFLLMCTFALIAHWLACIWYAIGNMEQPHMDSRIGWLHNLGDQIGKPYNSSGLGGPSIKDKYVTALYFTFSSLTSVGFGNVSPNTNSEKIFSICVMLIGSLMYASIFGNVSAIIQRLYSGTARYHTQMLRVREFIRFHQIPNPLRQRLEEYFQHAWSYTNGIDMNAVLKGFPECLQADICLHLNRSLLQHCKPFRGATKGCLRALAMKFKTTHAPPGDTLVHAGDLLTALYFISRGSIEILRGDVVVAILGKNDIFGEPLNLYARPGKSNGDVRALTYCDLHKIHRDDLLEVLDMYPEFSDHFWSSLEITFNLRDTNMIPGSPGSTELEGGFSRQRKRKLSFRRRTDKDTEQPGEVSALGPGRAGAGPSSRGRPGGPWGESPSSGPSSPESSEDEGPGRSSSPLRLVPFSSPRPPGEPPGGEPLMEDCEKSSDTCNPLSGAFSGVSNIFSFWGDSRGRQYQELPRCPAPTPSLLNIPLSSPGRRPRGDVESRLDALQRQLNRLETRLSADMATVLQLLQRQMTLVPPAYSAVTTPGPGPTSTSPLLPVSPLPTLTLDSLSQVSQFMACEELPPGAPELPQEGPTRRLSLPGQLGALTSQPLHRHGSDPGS

Plasmodium falciparum [28] = test: Antiplasmodial activity against Plasmodium falciparum asexual stage forms; assay type: functional, organism-based
Plasmodium falciparum [29] = test: Gametocytocidal activity against Plasmodium falciparum late stage gametocytes; assay type: functional, organism-based
Plasmodium falciparum [30] = test: Antiplasmodial activity against Plasmodium falciparum sexual stage forms; assay type: functional, organism-based
[31] = target: Voltage-dependent L-type calcium channel subunit alpha-1C (Rattus norvegicus, UniProt P22002); test: Inhibition of CaV1.2 channel in rat tail artery myocytes assessed as reduction in Ba2+ current at -50 mV holding potential by whole-cell patch-clamp assay; assay type: cell-based; conditions: rat
Chain of Voltage-dependent L-type calcium channel subunit alpha-1C (P22002 whole entry): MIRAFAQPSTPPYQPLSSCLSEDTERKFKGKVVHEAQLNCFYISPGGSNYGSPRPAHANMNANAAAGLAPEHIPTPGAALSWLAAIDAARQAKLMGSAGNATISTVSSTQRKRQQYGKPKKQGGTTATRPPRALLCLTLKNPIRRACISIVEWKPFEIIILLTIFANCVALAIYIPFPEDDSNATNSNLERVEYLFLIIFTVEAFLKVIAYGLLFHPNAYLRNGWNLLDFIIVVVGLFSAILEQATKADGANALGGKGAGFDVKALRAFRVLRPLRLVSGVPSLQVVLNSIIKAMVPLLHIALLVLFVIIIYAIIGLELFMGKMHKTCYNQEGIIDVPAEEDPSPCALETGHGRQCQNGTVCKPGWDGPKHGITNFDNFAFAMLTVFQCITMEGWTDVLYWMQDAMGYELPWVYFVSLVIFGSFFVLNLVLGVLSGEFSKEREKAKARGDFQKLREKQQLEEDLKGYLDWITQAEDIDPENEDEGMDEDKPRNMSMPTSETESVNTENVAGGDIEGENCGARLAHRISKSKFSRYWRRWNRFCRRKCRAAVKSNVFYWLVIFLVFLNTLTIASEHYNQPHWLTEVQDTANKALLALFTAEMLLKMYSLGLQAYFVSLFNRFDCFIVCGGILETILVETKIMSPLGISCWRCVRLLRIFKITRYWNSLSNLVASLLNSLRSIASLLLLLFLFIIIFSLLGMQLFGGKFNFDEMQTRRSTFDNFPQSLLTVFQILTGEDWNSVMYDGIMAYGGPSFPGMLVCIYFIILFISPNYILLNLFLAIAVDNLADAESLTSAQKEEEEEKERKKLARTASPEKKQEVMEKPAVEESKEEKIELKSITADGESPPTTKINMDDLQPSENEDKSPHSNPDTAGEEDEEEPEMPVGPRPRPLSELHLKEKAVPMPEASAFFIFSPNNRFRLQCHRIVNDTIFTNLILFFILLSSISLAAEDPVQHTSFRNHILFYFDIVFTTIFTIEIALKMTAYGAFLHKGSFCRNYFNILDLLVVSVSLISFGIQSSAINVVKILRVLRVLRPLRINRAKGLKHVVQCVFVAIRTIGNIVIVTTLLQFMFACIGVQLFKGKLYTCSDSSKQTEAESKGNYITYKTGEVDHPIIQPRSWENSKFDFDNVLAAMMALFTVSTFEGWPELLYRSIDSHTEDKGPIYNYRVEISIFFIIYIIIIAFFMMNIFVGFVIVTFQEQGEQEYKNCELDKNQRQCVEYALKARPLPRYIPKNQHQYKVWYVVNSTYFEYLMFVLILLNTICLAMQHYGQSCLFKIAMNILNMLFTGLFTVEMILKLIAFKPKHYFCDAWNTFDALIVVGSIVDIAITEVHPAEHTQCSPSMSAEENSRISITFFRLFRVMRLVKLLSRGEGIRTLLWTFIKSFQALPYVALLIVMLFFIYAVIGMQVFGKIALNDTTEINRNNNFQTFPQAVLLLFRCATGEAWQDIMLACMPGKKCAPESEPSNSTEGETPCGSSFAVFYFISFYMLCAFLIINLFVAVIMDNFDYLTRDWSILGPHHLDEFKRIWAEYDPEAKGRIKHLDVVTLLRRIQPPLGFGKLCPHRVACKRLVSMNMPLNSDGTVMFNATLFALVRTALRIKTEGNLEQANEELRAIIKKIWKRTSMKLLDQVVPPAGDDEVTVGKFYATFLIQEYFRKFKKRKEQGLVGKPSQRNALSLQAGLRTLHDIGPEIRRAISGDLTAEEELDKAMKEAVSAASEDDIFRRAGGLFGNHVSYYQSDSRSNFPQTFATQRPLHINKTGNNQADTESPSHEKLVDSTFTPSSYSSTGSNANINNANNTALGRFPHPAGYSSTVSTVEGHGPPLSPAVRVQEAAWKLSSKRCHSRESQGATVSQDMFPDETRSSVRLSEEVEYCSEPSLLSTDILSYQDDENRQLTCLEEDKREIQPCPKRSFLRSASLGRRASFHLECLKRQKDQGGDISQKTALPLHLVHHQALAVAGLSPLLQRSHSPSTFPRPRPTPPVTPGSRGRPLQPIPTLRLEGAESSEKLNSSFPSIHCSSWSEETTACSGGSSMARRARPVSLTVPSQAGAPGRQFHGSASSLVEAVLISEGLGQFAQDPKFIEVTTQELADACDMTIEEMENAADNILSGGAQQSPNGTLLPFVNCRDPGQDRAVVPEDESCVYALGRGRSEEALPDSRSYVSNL
In short: (§2)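 Freshly isolated rat tail artery smooth muscle cells (collagenase digestion), whole-cell patch clamp at 20–22 °C. External solution: 5 mM Ba2+, 30 mM TEA; Cs+-based internal solution, pH 7.4. Currents from 250-ms pulses to 0 mV from Vh −50 mV at 0.067 Hz, after 7–10 min stabilisation. Leak corrected with 10 μM nifedipine. Peak current as % of control; n = 3–6 cells from ≥3 animals.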

CaV1.2 channel = CaV1.2 channel (Rattus norvegicus, UniProt P22002); test: Inhibition of CaV1.2 channel in rat tail artery myocytes assessed as reduction in Ba2+ current at 10 uM at -50 mV holding potential by whole-cell patch-clamp assay; assay type: cell-based; in short: as §2
Chain of CaV1.2 channel (P22002 whole entry): as above

## Clc1cc(Br)ccc1-c1ccc(CNCC2CCNCC2)o1
Plasmodium falciparum [1]
  IC50: 0.77 µM
Plasmodium falciparum [2]
  IC50: 2.3 µM
Plasmodium falciparum [3]
  IC50: 1.2 µM
Plasmodium falciparum [4]
  EC50: 0.07 µM
[5]
  Activity: Dose-dependent effect
[6]
  Activity: Non-Toxic
[7]
  Activity: 256.15 bpm
[8]
  Activity: 258.35 bpm
[9]
  Activity: 257.71 bpm
[10]
  Activity: 222.74 bpm
[11]
  Time: 235.08 ms
[12]
  Time: 232.48 ms
[13]
  Time: 233.9 ms
[14]
  Time: 272.57 ms
[15]
  Time: 42.29 ms
[16]
  Time: 42.5 ms
[17]
  Time: 47.9 ms
[18]
  Time: 67.5 ms
[19]
  Time: 14.25 ms
[20]
  Time: 15.8 ms
[21]
  Time: 17.46 ms
[22]
  Time: 23.75 ms
[23]
  Time: 81.51 ms
[24]
  Time: 80.93 ms
[25]
  Time: 82.1 ms
[26]
  Time: 80.99 ms
[27]
  Activity: 92%
hERG (KCNH2)
  inhibition at 50 µM: 83%
Plasmodium falciparum [28]
  IC50: < 1 µM
Plasmodium falciparum [29]
  IC50: < 1 µM
Plasmodium falciparum [30]
  IC50: < 1 µM
[31]
  inhibition (INH): Dose-dependent effect
CaV1.2 channel
  inhibition at 10 µM: 57%
